Assay results from different studies.
Protocols differ between the studies behind these lines.
SIRT6: NAD-dependent protein deacylase sirtuin-6 (SIRT6, Homo sapiens, UniProt Q8N6T7)
PKM: Pyruvate kinase PKM (PKM, Homo sapiens, UniProt P14618)
CDK2: Cyclin-dependent kinase 2 (CDK2, Homo sapiens, UniProt P24941)
HTR7: 5-hydroxytryptamine receptor 7 (HTR7, Homo sapiens, UniProt P34969)
OR5K1 A2T/T15M/Y193C: OR5K1 (Homo sapiens, UniProt Q8NHB7, A2T/T15M/Y193C)
STAT3: Signal transducer and activator of transcription 3 (STAT3, Homo sapiens, UniProt P40763)
HTR6: 5-hydroxytryptamine receptor 6 (HTR6, Homo sapiens, UniProt P50406)
OR5K1: OR5K1 (Homo sapiens, UniProt Q8NHB7)

SMILES	target	assay	setting	measurement	value
Cc1cnc(-c2ccc(-c3ccc(NC(=O)Nc4c(F)cc(F)cc4F)cc3F)c3c2C(=O)NC3)[nH]1	Mitogen-activated protein kinase kinase kinase kinase 1 (MAP4K1, Homo sapiens, UniProt Q92918)	binding, competition with immobilised ligand		Kd	0.0072 µM
NC(=O)c1ccc(C(=O)NOCc2ccc(Sc3ccc(N)cc3)c(C(F)(F)F)c2)cc1	SIRT6	enzyme activity, inhibitor, fluorescence		IC50	1.8 µM
Cc1ccc(NS(=O)(=O)c2cc3c(cc2N2CCC(N(C)C)C2)NC(=O)CC3)cc1C (stereo not shown)	PKM	enzyme activity, activator		AC50	> 20 µM
O=C(Nc1cc(C2CCCCC2)[nH]n1)c1ccc(Br)cc1	CDK2	binding, ITC		Kd	> 100 µM
CNc1cc2c(cc1S(=O)(=O)Nc1ccc(C)c(C)c1)CCC(=O)N2	PKM	enzyme activity, activator		AC50	0.44 µM
NC(=O)c1ccc(C(=O)NOCc2ccc3nccnc3c2)cc1	SIRT6	enzyme activity, inhibitor, fluorescence		IC50	65 µM
Cc1cnc(C)c(C)n1	OR5K1 (Homo sapiens, UniProt Q8NHB7, F62L)	cAMP, agonist		EC50	376 µM
CN(C)CCC=C1c2ccccc2CCc2ccccc21	HTR7	ligand displacement, radioligand	cell membranes	Ki	0.096 µM
O=C(NOCc1ccc(C(F)(F)F)cc1)c1ccc(CO)cc1	SIRT6	enzyme activity, inhibitor, fluorescence		IC50	6.68 µM
CC(=O)N[C@H](C(=O)N[C@@H](CC(N)=O)C(=O)N[C@@H](CCCCN)C(=O)N[C@@H](C)C(=O)N[C@@H](CC(C)C)C(=O)N1CCC[C@H]1C(=O)N[C@@H](C)C(=O)N[C@@H](CC(C)C)C(=O)N1CCC[C@H]1C(=O)N[C@H](C(=O)N[C@@H](C)C(N)=O)C(C)C)C(C)C	Tyrosine-protein kinase Fyn, SH3 (FYN, Homo sapiens, UniProt P06241)	binding, ITC	pH 7	Kd	70 µM
CCc1ncc(C)nc1CC	OR5K1 A2T/T15M/Y193C	cAMP, agonist		EC50	102 µM
Cc1cc(C)c(S(=O)(=O)N(C)CC(=O)N(Cc2cc(C(C)(C)C)cc(C(C)(C)C)c2)c2ccc(C(=O)O)c(O)c2)c(C)c1	STAT3	ligand displacement, FP		Ki	19.7 µM
Cc1ccc(NS(=O)(=O)c2cc3c(cc2/C=C/c2ccccc2)NC(=O)CO3)cc1C	PKM	enzyme activity, activator		AC50	> 20 µM
CC(=O)Nc1ccc(C(=O)NOCc2ccccc2)cc1	SIRT6	enzyme activity, inhibitor, fluorescence		IC50	218 µM
Cc1ccc(NS(=O)(=O)c2cc3c(cc2Cl)NC(=O)CO3)cc1C	PKM	enzyme activity, activator		AC50	0.26 µM
COc1ccc(Sc2ccc(CONC(=O)c3ccc(C(N)=O)cc3)cc2C(F)(F)F)cc1	SIRT6	enzyme activity, inhibitor, fluorescence		IC50	1.48 µM
CCc1nc2cc(OCCCCN3CCC(c4cccc(Cl)c4Cl)CC3)ccc2s1	HTR6	cell-free assay, radioligand		Ki	0.96 µM
CN(C)CCSc1nc2ccccc2cc1-c1ccccc1	HTR7	ligand displacement, radioligand	cell membranes	Ki	0.393 µM
Nc1nc2c(ncn2[C@@H]2O[C@H](COP(=O)(O)OP(=O)(O)O)[C@@H](OP(=O)(O)OP(=O)(O)O)[C@H]2O)c(=O)[nH]1	Xanthine-guanine phosphoribosyltransferase (Escherichia coli, UniProt P0A9M5)	binding, ITC		Kd	3.2 µM
Cc1nc2n(c(=O)c1CCN1CCC(c3noc4cc(F)ccc34)CC1)CCCC2O (stereo not shown)	HTR7	ligand displacement, radioligand	cell membranes	Ki	0.01 µM

SMILES	target	assay	setting	measurement	value
Cc1nccnc1C	OR5K1	cAMP, agonist		EC50	> 1500 µM
Cc1ccc(NS(=O)(=O)c2cc3c(cc2NC(C)C)NC(=O)CC3)cc1C	PKM	enzyme activity, activator		AC50	0.57 µM
Cc1cnc(C)cn1	OR5K1	cAMP, agonist		EC50	> 1500 µM
C[C@@H](CO)Nc1cc2c(cc1S(=O)(=O)Nc1ccc(F)c(Cl)c1)CCC(=O)N2	PKM	enzyme activity, activator		AC50	0.13 µM
c1cnc2cc3c(cc2n1)[C@@H]1CNC[C@H]3C1	Neuronal acetylcholine receptor subunit alpha-4/beta-2 (Mus musculus, UniProt O70174+Q9ERK7)	ligand displacement, radioligand	cell membranes	Ki	0.00299 µM
CC(C)(C)c1ccc(CONC(=O)c2ccc(C(N)=O)cc2)cc1	SIRT6	enzyme activity, inhibitor, fluorescence		IC50	2.79 µM
Cc1cc(C)c(S(=O)(=O)N(C)CC(=O)N(Cc2ccc3ccccc3c2)c2ccc(C(=O)O)c(O)c2)c(C)c1	STAT3	ligand displacement, FP		Ki	27.7 µM
CC(C)[C@@H](CC[C@@H](C)[C@H]1CC[C@H]2[C@@H]3[C@H](O)C[C@H]4C[C@@H](NCCCNCCCCNCCCN)CC[C@]4(C)[C@H]3CC[C@]12C)OS(=O)(=O)O	Receptor-type tyrosine-protein phosphatase C (PTPRC, Homo sapiens, UniProt P08575)	enzyme activity, inhibitor		Ki	18 µM
CN1CCC(=C2c3ccccc3C=Cc3ccccc32)CC1	HTR7	ligand displacement, radioligand	cell membranes	Ki	0.024 µM
Cc1cccc(Sc2ccc(CONC(=O)c3ccc(C(N)=O)cc3)cc2C(F)(F)F)c1	SIRT6	enzyme activity, inhibitor, fluorescence		IC50	1.81 µM
Cc1ccc(NS(=O)(=O)c2cc3c(cc2NC(C)CO)NC(=O)CC3)cc1C (stereo not shown)	PKM	enzyme activity, activator		AC50	0.23 µM
Cc1ccc2cccc(N3CCN(CCCCOc4ccc5sc(C(C)C)nc5c4)CC3)c2n1	HTR6	cell-free assay, radioligand		Ki	2.2 µM
NC(=O)c1ccc(C(=O)NOCc2ccc(Sc3ccccc3)c(C(F)(F)F)c2)cc1	SIRT6	enzyme activity, inhibitor, fluorescence		IC50	1.63 µM
CC1=C(/C=C/C2=CCC[C@]3(C)[C@@H]([C@H](C)CCCC(C)(C)O)CC[C@@H]23)C[C@@H](O)CC1	Oxysterols receptor LXR-beta (NR1H2, Homo sapiens, UniProt P55055)	coactivator recruitment, agonist, TR-FRET		EC50	0.01 to 0.1 µM
CC(=O)N=S(=O)(O)c1ccc(N/C=C2\C(=O)Nc3ccc4ncsc4c32)cc1	CDK2	binding		Kd	0.526 µM
CCc1nccnc1CC	OR5K1 A2T/T15M/Y193C	cAMP, agonist		EC50	499 µM
CCCCN1CCC(COC(=O)c2ccc(N)c(OCF)c2)CC1	HTR6	cell-free assay, radioligand		Ki	> 10 µM
O=C1CCc2cc(S(=O)(=O)Nc3ccc4c(c3)OCCO4)ccc2N1	PKM	enzyme activity, activator		AC50	11.1 µM
c1cncc(-c2cccc(Nc3nccc(NC4CCCCC4)n3)c2)c1	Serine/threonine-protein kinase D3 (PRKD3, Homo sapiens, UniProt O94806)	binding, competition with immobilised ligand		Kd	1.7 µM
CC[C@H](NC(=O)[C@H](CS(=O)(=O)CC1CC1)N[C@@H](c1ccc(F)cc1)C(F)(F)F)C(=O)C(=O)NC1CC1	Cathepsin B (CTSB, Homo sapiens, UniProt P07858)	enzyme activity, inhibitor, fluorescence	with preincubation	Ki	0.00033 µM
